ChEMBL document CHEMBL4043284, “The Synthesized Plant Metabolite 3,4,5-Tri-O-Galloylquinic Acid Methyl Ester Inhibits Calcium Oxalate Crystal Growth in a Drosophila Model, Downregulates Renal Cell Surface Annexin A1 Expression, and Decreases Crystal Adhesion to Cells” (J Med Chem, 2018)
pEC50, pIC50: −log10 of the molar value. Calls of active or inactive are those of the source. The rule behind the calls is not given here.

Tests used:
[1] = test system: MDCK1; test: Downregulation of AxA1 expression in membrane fractions of MDCK1 cells at 50 uM after 3 hrs by Western blot method; format: functional, cell-based; settings: Canis lupus familiaris
Procedure, shortened: (§1)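 MDCKI cells seeded at 5×10^5 per well and treated with 50 μM for 3 h. Cytosolic fraction extracted with PIPES/EDTA/0.02% digitonin buffer for 10 min at 4°C. Membrane fraction taken from the pellet in SDS/Tris pH 6.8 buffer. Whole lysate prepared separately. 30 μg protein per lane on 7.5% gel; blots probed for annexin A1, HSP90 and α-enolase, with β-actin as loading control. Bands read by ECL densitometry. Mean ± SEM, n=3.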

[2] = Effect on total HSP90 expression in MDCK1 cells at 50 uM after 3 hrs by Western blot method; format: ADME, cell-based, Canis lupus familiaris; settings: dog, mdck1, 3 h; procedure, shortened: as §1
[3] = test system: MDCK1; test: Downregulation of alpha-enolase expression in membrane fractions of MDCK1 cells at 50 uM after 3 hrs by Western blot method; format: functional, cell-based; settings: Canis lupus familiaris; procedure, shortened: as §1
[4] = Effect on total alpha-enolase expression in MDCK1 cells at 50 uM after 3 hrs by Western blot method; format: ADME, cell-based, Canis lupus familiaris; settings: dog, mdck1, 3 h; procedure, shortened: as §1
[5] = Inhibition of AxA1 expression in MDCK1 cell surface at 50 uM after 3 hrs by laser scanning confocal microscopic method relative to control; format: functional; settings: Canis lupus familiaris, MDCK1, 3 h
Procedure, shortened: (§2)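 MDCKI cells grown overnight on collagen-coated chamber slides and treated ± 50 μM for 3 h. Fixed in 4% paraformaldehyde. Intracellular staining done with 0.2% Triton permeabilization; surface staining done without permeabilization. Rabbit anti-annexin A1 applied overnight at 4°C, then Alexa Fluor 488 anti-rabbit secondary. Nuclei counterstained with TOTO-3. Imaged by confocal microscopy, 63× oil objective.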

[6] = test system: MDCK1; test: Increase in intracellular AxA1 expression in MDCK1 cells at 50 uM after 3 hrs by laser scanning confocal microscopic method; format: functional, cell-based; settings: Canis lupus familiaris; procedure, shortened: as §2
[7] = test system: MDCK1; test: Upregulation of alpha-enolase expression in cytosolic fractions of MDCK1 cells at 50 uM after 3 hrs by Western blot method; format: functional, cell-based; settings: Canis lupus familiaris; procedure, shortened: as §1
[8] = test system: Drosophila melanogaster; test: Inhibition of calcium oxalate crystal size in Oregon R Drosophila melanogaster malpighian tubule model at 100 uM preincubated with test compound alone for 20 mins followed by addition of calcium oxalate along with test compound measured after 1 hr by DIC microscopy; format: functional
Procedure, shortened: (§3)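 Malpighian tubules dissected from wild-type Oregon R female flies. Tubules preincubated in iPBS with 100 μM for 20 min, then given 100 μM plus Na-oxalate for 1 h, with solutions renewed every 15 min. Controls received oxalate alone. The first 600 μm of anterior tubule imaged by DIC birefringence. Crystal number and area measured with ImageJ. n=12 per group; means ± SE.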

[9] = Cytotoxicity against MDCK1 cells assessed as decrease in cell viability up to 155 +/- 4 uM after 24 hrs by MTT assay; format: cell-based, Canis lupus familiaris; settings: dog, mdck1, 24 h
[10] = test system: MDCK1; test: Upregulation of HSP90 expression in cytosolic fractions of MDCK1 cells at 50 uM after 3 hrs by Western blot method; format: functional, cell-based; settings: Canis lupus familiaris; procedure, shortened: as §1
[11] = test system: MDCK1; test: Downregulation of HSP90 expression in membrane fractions of MDCK1 cells at 50 uM after 3 hrs by Western blot method; format: functional, cell-based; settings: Canis lupus familiaris; procedure, shortened: as §1
[12] = Inhibition of cell surface associated calcium oxalate monohydrate crystal levels in MDCK1 cells preincubated for 3 to 6 hrs followed by calcium oxalate monohydrate crystal addition measured after 30 mins by phase contrast microscopy relative to control; format: functional, Canis lupus familiaris
Procedure, shortened: (§4)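 MDCKI cells seeded at 5×10^5 per well and cultured for 24 h. Pretreated at 0–50 μM for 3 h (concentration series), or at 25 or 50 μM for 1, 3 or 6 h (time course). Cells then washed and exposed to COM crystals (100 μg/mL) for 30 min, followed by five washes with plain medium. Adherent crystals counted by phase-contrast microscopy in 15 random high-power fields, ×400.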

[13] = test system: MDCK1; test: Upregulation of AxA1 expression in cytosolic fractions of MDCK1 cells at 50 uM after 3 hrs by Western blot method; format: functional, cell-based; settings: Canis lupus familiaris; procedure, shortened: as §1
[14] = Effect on total AxA1 expression in MDCK1 cells at 50 uM after 3 hrs by Western blot method; format: ADME, cell-based, Canis lupus familiaris; settings: dog, mdck1, 3 h; procedure, shortened: as §1
[15] = test system: MDCK1; test: Inhibition of calcium oxalate monohydrate crystal binding to MDCK1 cell surface preincubated for 3 hrs followed by calcium oxalate monohydrate crystal addition measured after 30 mins by phase contrast microscopy; format: functional, cell-based; settings: Canis lupus familiaris; procedure, shortened: as §4
[16] = test system: Drosophila melanogaster; test: Inhibition of total calcium oxalate crystal area in Oregon R Drosophila melanogaster malpighian tubule model at 100 uM preincubated with test compound alone for 20 mins followed by addition of calcium oxalate along with test compound measured after 1 hr by DIC microscopy; format: functional; procedure, shortened: as §3
[17] = test system: Drosophila melanogaster; test: Inhibition of calcium oxalate crystallization in Oregon R Drosophila melanogaster malpighian tubule model at 100 uM preincubated with test compound alone for 20 mins followed by addition of calcium oxalate along with test compound measured after 1 hr by DIC microscopy; format: functional; procedure, shortened: as §3
[18] = Antioxidant activity assessed as DPPH radical scavenging activity incubated in dark for 20 mins; format: functional
Procedure, shortened: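 Compound stock 1 mM in DMSO; 2–20 μL portions made up to 40 μL with DMSO and added to 1.96 mL of 0.1 mM DPPH. Held at RT for 20 min in the dark, then absorbance read at 517 nm. DPPH alone served as control. % radical scavenging = (control − test)/control × 100.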

[19] = Cytotoxicity against MDCK1 cells assessed as decrease in cell viability after 24 hrs by MTT assay; format: cell-based; settings: Canis lupus familiaris, MDCK1, 24 h
Procedure, shortened: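 MDCKI cells seeded at 1×10^4 per well, exposed 24 h to 0, 5, 10, 25, 50 μM (in DMSO/PBS). MTT (5 mg/mL working solution) added for 3 h at 37°C, then stop solution; OD read at 570 nm. Viability expressed as percent of untreated control after blank subtraction; IC50 reported. Means ± S.D. of three independent experiments.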

[20] = test system: MDCK1; test: Inhibition of calcium oxalate monohydrate crystal binding to MDCK1 cell surface at 10 uM preincubated for 3 hrs followed by calcium oxalate monohydrate crystal addition measured after 30 mins by phase contrast microscopy; format: functional, cell-based; settings: Canis lupus familiaris
Procedure, shortened: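 MDCKI cells (5×10^5 per well) cultured 24 h in complete medium, pretreated 3 h with 0, 1 or 10 μM, washed with PBS, then exposed 30 min to COM crystals (100 μg/mL medium). Unbound crystals removed by five washes with plain DMEM. Adherent crystals counted by phase-contrast microscopy in 15 random high-power fields per well.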

**Q.** With COC(=O)[C@]1(O)C[C@@H](OC(=O)c2cc(O)c(O)c(O)c2)[C@@H](OC(=O)c2cc(O)c(O)c(O)c2)[C@H](OC(=O)c2cc(O)c(O)c(O)c2)C1 as the molecule, how does the Activity [1] read?
**A.** Active

**Q.** And the Activity [2]?
**A.** Non-Toxic

**Q.** And the Activity [3]?
**A.** Active

**Q.** What about the Activity [4] of the same molecule?
**A.** Non-Toxic

**Q.** And the inhibition at 50 µM [5]?
**A.** 50%

**Q.** What about the Activity [6] of the same molecule?
**A.** Active

**Q.** What about the Activity [7] of the same molecule?
**A.** Active

**Q.** What about the inhibition [8] of the same molecule?
**A.** Active

**Q.** What about the Activity [9] of the same molecule?
**A.** Non-Toxic

**Q.** What about the Activity [10] of the same molecule?
**A.** Active

**Q.** And the Activity [11]?
**A.** Active

**Q.** What about the “inhibition (INH)” value [12] of the same molecule?
**A.** 50%

**Q.** What about the Activity [13] of the same molecule?
**A.** Active

**Q.** And the Activity [14]?
**A.** Non-Toxic

**Q.** What about the inhibition [15] of the same molecule?
**A.** Dose-dependent effect

**Q.** And the inhibition [16]?
**A.** Active

**Q.** What about the inhibition [17] of the same molecule?
**A.** Active

**Q.** What about the pEC50 [18] of the same molecule?
**A.** 4.96

**Q.** With COC(=O)[C@]1(O)C[C@@H](O)[C@@H](O)[C@H](O)C1 as the molecule, how does the pIC50 [19] read?
**A.** 3.92

**Q.** And the Activity [18]?
**A.** inactive

**Q.** With O=C1O[C@H]([C@@H](O)CO)C(O)=C1O [ASCORBIC ACID] as the molecule, how does the pEC50 [18] read?
**A.** 4.35

**Q.** With O=C(O)c1cc(O)c(O)c(O)c1 [GALLIC ACID] as the molecule, how does the pIC50 [19] read?
**A.** 4.47

**Q.** And the inhibition [20]?
**A.** Active

**Q.** What about the pEC50 [18] of the same molecule?
**A.** 5.52
